Assays:
Type in all cases: functional
Mus musculus [1] = assay: Antiepileptic activity in KM mouse assessed as protection against maximal electroshock-induced seizures at 100 mg/kg, po administered 1 hr prior to electrical stimulation
Outline: (§1)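 Male KM mice, 20 ± 2 g, dosed orally; vehicle-treated group as control. Read-out is protection rate against maximal electroshock-induced seizures. Graded doses of 25, 50, 75, 100 and 150 mg/kg were used. ED50 and 95% confidence interval were fitted to the Hill equation.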

Mus musculus [2] = assay: Antiepileptic activity in po dosed KM mouse assessed as protection against maximal electroshock-induced seizures administered 1 hr prior to electrical stimulation; outline: as §1
Mus musculus [3] = assay: Antiepileptic activity in KM mouse assessed as protection against maximal electroshock-induced seizures at 25 mg/kg, po administered 1 hr prior to electrical stimulation; outline: as §1
Mus musculus [4] = assay: Antiepileptic activity in KM mouse assessed as protection against maximal electroshock-induced seizures at 50 mg/kg, po administered 1 hr prior to electrical stimulation; outline: as §1
Mus musculus [5] = assay: Antiepileptic activity in KM mouse assessed as protection against maximal electroshock-induced seizures at 75 mg/kg, po administered 1 hr prior to electrical stimulation; outline: as §1
Mus musculus [6] = assay: Antiepileptic activity in KM mouse assessed as protection against maximal electroshock-induced seizures at 150 mg/kg, po administered 1 hr prior to electrical stimulation; outline: as §1
Mus musculus [7] = assay: Antiepileptic activity in po dosed KM mouse assessed as protection against maximal electroshock-induced seizures administered 30 mins prior to electrical stimulation
Outline: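 Male KM mice (20 ± 2 g) were given compound orally, with a vehicle control group. Screening used 100 mg/kg, and dose–response series used 25, 50, 75, 100 and 150 mg/kg. The read-out was the percentage of mice protected from MES-induced seizures. ED50 and 95% confidence intervals were derived by Hill-equation fitting.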

CO[C@H]1C[C@H](O[C@@H]2[C@H](C)O[C@@H](O[C@H]3[C@@H](OC)C[C@H](O[C@H]4CC[C@@]5(C)C(=CC[C@]6(O)[C@@H]5C[C@@H](OC(=O)/C=C/c5ccccc5)[C@@]5(C)[C@]6(O)CC[C@@]5(O)C(C)=O)C4)O[C@@H]3C)C[C@@H]2OC)O[C@H](C)[C@H]1O
inhibition in vivo at 100 mg/kg (Mus musculus [1]): 60% | ED50 (Mus musculus [2]): 95.3 mg/kg

CO[C@H]1C[C@@H](O[C@H]2[C@H](C)O[C@H](O[C@H]3[C@@H](C)O[C@H](O[C@H]4[C@@H](OC)C[C@H](O[C@@H]5CC[C@]6(C)C(=CC[C@@]7(O)[C@H]6C[C@H](OC(C)=O)[C@]6(C)[C@@]7(O)CC[C@]6(O)C(C)=O)C5)O[C@@H]4C)C[C@H]3OC)C[C@H]2OC)O[C@H](C)[C@H]1O
ED50 (Mus musculus [2]): > 200 mg/kg

CO[C@H]1C[C@@H](O[C@H]2[C@H](C)O[C@H](O[C@H]3[C@@H](C)O[C@H](O[C@H]4[C@@H](OC)C[C@H](O[C@@H]5CC[C@]6(C)C(=CC[C@@]7(O)[C@H]6C[C@H](OC(=O)/C=C(\C)C(C)C)[C@]6(C)[C@@]7(O)CC[C@]6(O)C(C)=O)C5)O[C@@H]4C)C[C@H]3OC)C[C@H]2OC)O[C@H](C)[C@H]1O
inhibition in vivo at 100 mg/kg (Mus musculus [1]): 40% | ED50 (Mus musculus [2]): 124 mg/kg

CC[C@@H](C)C(=O)O[C@@H](C)[C@]1(O)CC[C@@]2(O)[C@]1(C)[C@H](OC(=O)/C=C/c1ccccc1)C[C@@H]1[C@@]3(C)CC[C@H](O[C@@H]4C[C@@H](OC)[C@@H](O[C@H]5C[C@H](OC)[C@H](O[C@H]6C[C@H](OC)[C@H](O[C@H]7C[C@@H](OC)[C@@H](O)[C@H](C)O7)[C@@H](C)O6)[C@H](C)O5)[C@H](C)O4)CC3=CC[C@]12O
inhibition in vivo at 100 mg/kg (Mus musculus [1]): 90% | inhibition in vivo at 25 mg/kg (Mus musculus [3]): 20% | inhibition in vivo at 50 mg/kg (Mus musculus [4]): 50% | inhibition in vivo at 75 mg/kg (Mus musculus [5]): 70% | inhibition in vivo at 150 mg/kg (Mus musculus [6]): 100% | ED50 (Mus musculus [2]): 48.5 mg/kg

CO[C@H]1C[C@H](O[C@H]2[C@H](C)O[C@H](O[C@H]3CC[C@@]4(C)C(=CC[C@]5(O)[C@@H]4C[C@@H](OC(=O)/C=C/c4ccccc4)[C@@]4(C)[C@]5(O)CC[C@@]4(O)[C@H](C)OC(=O)c4cccnc4)C3)C[C@H]2OC)O[C@@H](C)[C@H]1O[C@H]1C[C@H](OC)[C@H](O[C@H]2C[C@@H](OC)[C@@H](O)[C@H](C)O2)[C@@H](C)O1
inhibition in vivo at 100 mg/kg (Mus musculus [1]): 55.5% | ED50 (Mus musculus [2]): 88.1 mg/kg

CO[C@H]1C[C@@H](O[C@H]2[C@H](C)O[C@H](O[C@H]3[C@@H](C)O[C@H](O[C@H]4[C@@H](OC)C[C@H](O[C@@H]5CC[C@]6(C)C(=CC[C@@]7(O)[C@H]6C[C@H](O)[C@]6(C)[C@@]7(O)CC[C@]6(O)C(C)=O)C5)O[C@@H]4C)C[C@H]3OC)C[C@H]2OC)O[C@H](C)[C@H]1O
ED50 (Mus musculus [2]): > 200 mg/kg

CO[C@H]1C[C@H](O[C@H]2[C@@H](OC)C[C@H](O[C@H]3CC[C@@]4(C)C(=CC[C@]5(O)[C@@H]4C[C@@H](OC(=O)/C=C(\C)C(C)C)[C@@]4(C)[C@]5(O)CC[C@@]4(O)C(C)=O)C3)O[C@@H]2C)O[C@@H](C)[C@H]1O[C@H]1C[C@H](OC)[C@H](O[C@H]2O[C@@H](CO)[C@H](O)[C@@H](O)[C@@H]2O)[C@@H](C)O1
ED50 (Mus musculus [2]): > 200 mg/kg

CO[C@H]1C[C@@H](O[C@H]2[C@H](C)O[C@H](O[C@H]3[C@@H](C)O[C@H](O[C@H]4[C@@H](OC)C[C@H](O[C@@H]5CC[C@]6(C)C(=CCC(=O)[C@H]6C[C@H](OC(=O)/C=C/c6ccccc6)[C@]6(C)C(=O)CC[C@]6(O)[C@@H](C)OC(C)=O)C5)O[C@@H]4C)C[C@H]3OC)C[C@H]2OC)O[C@H](C)[C@H]1O
ED50 (Mus musculus [2]): > 200 mg/kg

CO[C@H]1C[C@H](O[C@H]2CC[C@@]3(C)C(=CC[C@]4(O)[C@@H]3C[C@@H](OC(=O)/C=C(\C)C(C)C)[C@@]3(C)[C@]4(O)CC[C@@]3(O)C(C)=O)C2)O[C@H](C)[C@H]1O[C@@H]1C[C@@H](OC)[C@@H](O[C@H]2C[C@H](OC)[C@H](O[C@@H]3C[C@H](OC)[C@H](O[C@H]4O[C@@H](CO)[C@H](O)[C@@H](O)[C@@H]4O)[C@@H](C)O3)[C@@H](C)O2)[C@@H](C)O1
ED50 (Mus musculus [2]): > 200 mg/kg

CO[C@H]1C[C@@H](O[C@H]2[C@H](C)O[C@H](O[C@H]3[C@@H](C)O[C@H](O[C@H]4[C@@H](OC)C[C@H](O[C@@H]5CC[C@]6(C)C(=CC[C@@]7(O)[C@H]6C[C@H](OC(=O)/C=C/c6ccccc6)[C@]6(C)[C@@]7(O)CC[C@]6(O)C(C)=O)C5)O[C@@H]4C)C[C@H]3OC)C[C@H]2OC)O[C@H](C)[C@H]1O
inhibition in vivo at 100 mg/kg (Mus musculus [1]): 70% | ED50 (Mus musculus [2]): 72.3 mg/kg

CCOC(=O)Nc1ccc(NCc2ccc(F)cc2)cc1N [EZOGABINE]
ED50 (Mus musculus [7]): 15 mg/kg

From ChEMBL document CHEMBL3792385, “Identification and Evaluation of Antiepileptic Activity of C21 Steroidal Glycosides from the Roots of Cynanchum wilfordii” (2016)
